Experimental findings from ChEMBL document CHEMBL3112517, “Identification of dihydrostilbenes in Pholidota chinensis as a new scaffold for GABAA receptor modulators” (Bioorg Med Chem, 2014) are described below.

Common to all, as to assay type: cell-based
The species entered for experiment [1] is Rattus norvegicus. In words: Allosteric modulation of rat GABAA alpha1beta2gamma2S receptor expressed in Xenopus laevis oocytes assessed as potentiation of GABA-induced chloride ion current at holding potential -70 mV at 100 uM by two-microelectrode voltage clamp assay relative to GABA-treated control. The procedure, abridged: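 Stage V–VI Xenopus laevis oocytes were injected with 50 nL of rat α1, β2 and γ2S cRNA mixed 1:1:10 (about 300–3000 pg/nL per subunit), stored at 18 °C in ND96, and recorded on days 1–5. Two-electrode clamp was at −70 mV in pH 7.4 HEPES bath. Compound was applied by fast perfusion with GABA EC3–10, in 1% DMSO final. Enhancement = I(GABA+Comp)/IGABA − 1.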

Experiment [2] concerns the target GABA-A receptor; alpha-1/beta-3/gamma-2 (Homo sapiens) (UniProt P14867+P18507+P28472). In words: Modulation of GABAA alpha1beta3gamma2S receptor (unknown origin) expressed in Xenopus laevis oocytes assessed as potentiation of EC3 to 10 GABA-induced chloride ion current at holding potential -70 mV 1 to 300 uM by two-microelectrode voltage clamp assay relative to GABA-treated control.

For experiment [3], the species on record is Rattus norvegicus. In words: Agonist activity rat GABAA alpha1beta2gamma2S receptor expressed in Xenopus laevis oocytes assessed as potentiation of GABA-induced chloride ion current at holding potential -70 mV at <100 uM compound treated prior to GABA challenge by two-microelectrode voltage clamp assay.
Experiment [4] concerns the target T1, GABA A receptor alpha-2/beta-2/gamma-2 (Homo sapiens, UniProt P18507+P47869+P47870).
T1 sequence (P47870 whole entry): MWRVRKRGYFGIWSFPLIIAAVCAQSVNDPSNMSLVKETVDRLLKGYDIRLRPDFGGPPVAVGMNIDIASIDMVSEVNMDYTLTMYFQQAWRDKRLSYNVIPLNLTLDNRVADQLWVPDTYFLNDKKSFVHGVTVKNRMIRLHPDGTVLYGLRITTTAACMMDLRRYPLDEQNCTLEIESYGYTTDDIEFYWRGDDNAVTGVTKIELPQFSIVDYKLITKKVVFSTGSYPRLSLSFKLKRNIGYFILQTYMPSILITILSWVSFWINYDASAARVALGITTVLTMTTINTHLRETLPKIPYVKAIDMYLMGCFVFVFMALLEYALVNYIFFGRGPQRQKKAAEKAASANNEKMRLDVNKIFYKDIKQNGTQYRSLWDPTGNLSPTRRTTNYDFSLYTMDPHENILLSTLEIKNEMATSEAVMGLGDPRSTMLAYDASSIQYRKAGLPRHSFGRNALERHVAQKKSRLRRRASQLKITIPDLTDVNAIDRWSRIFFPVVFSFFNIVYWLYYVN
T1 sequence (P18507 whole entry): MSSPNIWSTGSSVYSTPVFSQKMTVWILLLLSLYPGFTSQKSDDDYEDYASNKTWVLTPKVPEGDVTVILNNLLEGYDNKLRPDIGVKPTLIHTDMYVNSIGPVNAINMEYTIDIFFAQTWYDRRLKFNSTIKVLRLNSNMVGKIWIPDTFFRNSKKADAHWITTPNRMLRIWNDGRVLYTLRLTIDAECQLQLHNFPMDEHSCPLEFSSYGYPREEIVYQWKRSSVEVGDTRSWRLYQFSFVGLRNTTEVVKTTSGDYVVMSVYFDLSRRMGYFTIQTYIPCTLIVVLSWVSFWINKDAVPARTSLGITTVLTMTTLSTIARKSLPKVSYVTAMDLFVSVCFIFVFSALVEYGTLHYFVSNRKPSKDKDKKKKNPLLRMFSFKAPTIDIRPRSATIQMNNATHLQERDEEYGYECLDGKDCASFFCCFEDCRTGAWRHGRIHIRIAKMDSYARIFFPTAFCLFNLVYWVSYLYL
T1 sequence (P47869 whole entry): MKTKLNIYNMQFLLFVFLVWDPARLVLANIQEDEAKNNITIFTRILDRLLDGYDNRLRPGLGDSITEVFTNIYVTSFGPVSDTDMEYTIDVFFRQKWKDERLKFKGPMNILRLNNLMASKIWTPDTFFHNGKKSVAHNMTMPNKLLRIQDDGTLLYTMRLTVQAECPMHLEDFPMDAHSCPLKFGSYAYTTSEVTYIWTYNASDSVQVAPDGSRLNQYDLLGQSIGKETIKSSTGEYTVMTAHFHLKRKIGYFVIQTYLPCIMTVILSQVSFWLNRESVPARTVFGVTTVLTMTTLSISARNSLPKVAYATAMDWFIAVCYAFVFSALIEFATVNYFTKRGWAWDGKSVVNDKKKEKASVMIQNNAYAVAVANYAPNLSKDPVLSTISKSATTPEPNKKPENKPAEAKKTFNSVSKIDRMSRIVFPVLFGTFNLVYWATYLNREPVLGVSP
In words: Modulation of GABAA alpha2beta2gamma2S receptor (unknown origin) expressed in Xenopus laevis oocytes assessed as potentiation of EC3 to 10 GABA-induced chloride ion current at holding potential -70 mV by two-microelectrode voltage clamp assay.

The source made the active and inactive calls. No cut-off for these calls is given here.

For `COc1cc(O)cc(CCc2cccc(O)c2)c1` [BATATASIN III], in the experiment listed under Rattus norvegicus [1], the Activity was 628%. Also, in experiment [2], the Imax turned out to be 1250%. In addition, in the experiment listed under Rattus norvegicus [3], the result was inactive. For the same compound, the EC50 (as a rule, the concentration needed to bring the measured effect to its halfway point) in experiment [4] was 80.8 µM.
